# Experimental data from ChEMBL document CHEMBL1821718, “Curcumin recognizes a unique binding site of tubulin” (J Med Chem, 2011).
# Calls of active or inactive are those of the source. No cut-off for these calls is given here.
# Assays:
# [1] = Inhibition of goat brain tubulin polymerization assessed as turbidity by UV spectrophotometry; design: species or system Capra hircus
# How it was run: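 Goat brain tubulin in PEM buffer (50 mM PIPES pH 7, 1 mM EGTA, 0.5 mM MgCl2) with 1 mM GTP. Assembly initiated with 10% DMSO at 37 °C and turbidity followed at 360 nm. Half-maximal inhibition taken as the concentration reducing polymer mass by 50%; run in triplicate, at least two repetitions.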
# Capra hircus = species: Capra hircus; assay: Binding affinity to goat brain tubulin by isothermal titration calorimetry
# HeLa [2] = assay: Induction of apoptosis in human HeLa cells assessed as abnormality in nuclear DNA at 5 uM by DAPI staining technique; assay type: functional, cell-based
# A549 [3] = assay: Disruption of interphase microtubule network in human A549 cells at 2.5 uM after 24 hrs by confocal microscopy; assay type: functional, cell-based
# How it was run: (§1)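 A549 or HeLa cells at 10^6 cells/mL exposed to 0–2.5 μM compound for 24 h. PBS-washed, fixed in 2% paraformaldehyde, permeabilized 1 h (0.1% Na citrate, 0.1% Triton), blocked in 5% BSA. Stained with mouse anti-α-tubulin (1:200) then rhodamine anti-mouse IgG (1:150) plus DAPI 1 μg/mL. Interphase network imaged by confocal microscopy; n = 3.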
# A549 [4] = assay: Antiproliferative activity against human A549 cells assessed as loss of cell viability after 48 hrs by MTT assay; assay type: functional, cell-based; conditions: A549, 48 h
# How it was run: (§2)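 Cells seeded at 1 × 10^4 per well in DMEM with 10% FBS, 1 mM L-glutamine and antibiotics at 37 °C, 5% CO2. Exposed to 0–50 μM compound for 48 h. MTT (2 mg/mL in PBS) added until purple precipitate formed; absorbance read at 570 nm against 650 nm reference. Mean ± SEM, n = 4; IC50 taken from concentration-response.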
# MCF7 = assay: Cell cycle arrest in nocodazole pre-treated human MCF7 cells; assay type: functional, cell-based
# A549 [5] = assay: Induction of apoptosis in human A549 cells assessed as abnormality in nuclear DNA at 5 uM by DAPI staining technique; assay type: functional, cell-based
# HeLa [6] = assay: Induction of cell cycle arrest in human HeLa cells assessed as accumulation in G2/M phase at 5 uM after 24 hrs by flow cytometry; assay type: functional, cell-based
# HeLa [7] = assay: Perturbation of spindle microtubule and chromosomal organization in human HeLa cells at 2.5 uM after 24 hrs by immunofluorescence method; assay type: functional, cell-based
# How it was run: (§3)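 Cells exposed to 0–2.5 μM compound for 24 h, fixed in 2% paraformaldehyde, permeabilized, blocked with 5% BSA. Spindles stained with anti-α-tubulin (1:200) and rhodamine secondary (1:150); chromosomes stained with DAPI (1 μg/mL). Bipolar spindle and metaphase-plate alignment scored by confocal microscopy; three experiments.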
# [8] = Binding affinity to goat brain tubulin by spectrofluorimetry
# HeLa (Homo sapiens) = assay: Induction of cell cycle arrest in human HeLa cells assessed as accumulation in G2/M phase at 5 uM after 24 hrs by flow cytometry
# A549 [9] = assay: Induction of apoptosis in human A549 cells assessed as apoptotic cells at 5 uM after 48 hrs by FITC-conjugated annexin-V/PI assay; assay type: functional
# How it was run: (§4)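 About 1 × 10^6 A549 or HeLa cells treated with 0–5 μM compound for 48 h. Stained 15 min at room temperature in the dark with FITC-annexin V (1 μg/mL) and PI (0.5 μg/mL) in Ca2+-enriched binding buffer. Annexin-V-positive fraction quantified by flow cytometry.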
# A549 [10] = assay: Disruption of human A549 cell morphology at 2.5 to 5 uM after 24 hrs by phase contrast microscopy; assay type: functional, cell-based
# How it was run: (§5)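 A549 and HeLa cells grown in DMEM with 10% FBS at 37 °C, 5% CO2, exposed to 2.5 or 5 μM compound for 24 h. Morphology of control and treated cells recorded by inverted phase-contrast microscopy.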
# HeLa [11] = assay: Cell cycle arrest in nocodazole pre-treated human HeLa cells at 5 uM assessed as accumulation in G2/M phase after 8 hrs by flow cytometry; assay type: functional
# How it was run: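 HeLa cells at 1 × 10^6 cells/mL held 20 h in nocodazole (2 μM in methods; 1.5 μM in text), washed, then given fresh medium with 5 μM compound for 8 h. Fixed in ice-cold methanol, treated 4 h at 37 °C with 1 mg/mL RNase A, stained with PI. G2/M fraction measured by FACS.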
# HeLa [12] = assay: Disruption of human HeLa cell morphology at 2.5 to 5 uM after 24 hrs by phase contrast microscopy; assay type: functional, cell-based; how it was run: as §5
# HeLa [13] = assay: Induction of apoptosis in human HeLa cells assessed as apoptotic cells at 5 uM after 48 hrs by FITC-conjugated annexin-V/PI assay; assay type: functional; how it was run: as §4
# A549 [14] = assay: Perturbation of spindle microtubule and chromosomal organization in human A549 cells at 2.5 uM after 24 hrs by immunofluorescence method; assay type: functional, cell-based; how it was run: as §3
# HeLa [15] = assay: Disruption of interphase microtubule network in human HeLa cells at 2.5 uM after 24 hrs by confocal microscopy; assay type: functional, cell-based; how it was run: as §1
# A549 [16] = assay: Disruption of interphase microtubule network in human A549 cells after 24 hrs by confocal microscopy; assay type: functional, cell-based; how it was run: as §1
# HeLa [17] = assay: Antiproliferative activity against human HeLa cells assessed as loss of cell viability after 48 hrs by MTT assay; assay type: functional, cell-based; how it was run: as §2
# HeLa [18] = assay: Disruption of interphase microtubule network in human HeLa cells after 24 hrs by confocal microscopy; assay type: functional, cell-based; how it was run: as §1
smiles,measurement,setting,value
COc1ccc(-n2nc(/C=C/c3ccc(O)c(OC)c3)cc2/C=C/c2ccc(O)c(OC)c2)cc1,IC50,[1],38 µM
COc1cc(/C=C/c2cc(/C=C/c3ccc(O)c(OC)c3)on2)ccc1O,IC50,[1],26 µM
COc1cc(/C=C/c2cc(/C=C/c3ccc(O)c(OC)c3)n(-c3ccc(F)cc3)n2)ccc1O,IC50,[1],34 µM
O=C(O)/C=C/c1ccccc1O,Activity,Capra hircus,inactive
O=C(O)/C=C/c1ccc(O)c(O)c1,Activity,Capra hircus,inactive
COc1cc(/C=C/c2cc(/C=C/c3ccc(O)c(OC)c3)n(-c3cccc([N+](=O)[O-])c3)n2)ccc1O,IC50,[1],36 µM
COc1cc(/C=C/C(=O)CC(=O)/C=C/c2ccc(O)c(OC)c2)ccc1O [CURCUMIN],Activity,HeLa [2],inactive
same,Activity,A549 [3],inactive
same,IC50,A549 [4],17 µM
same,Activity,MCF7,Active
same,Activity,A549 [5],inactive
same,Activity,HeLa [6],inactive
same,Activity,HeLa [7],inactive
same,Ka,[8],5.01 ×10⁵ /M
same,Activity,HeLa (Homo sapiens),inactive
same,IC50,[1],20 µM
same,Activity,A549 [9],16%
same,Activity,A549 [10],inactive
same,Activity,HeLa [11],18%
same,Activity,HeLa [12],inactive
same,Activity,HeLa [13],8%
same,Activity,A549 [14],inactive
same,Activity,HeLa [15],inactive
COc1cc(/C=C/C(=O)CC(=O)/C=C/c2ccc(OC(C)=O)c(OC)c2)ccc1OC(C)=O,IC50,[1],60 µM
COc1cc(C=C(C(=O)/C=C/c2ccc(O)c(OC)c2)C(=O)/C=C/c2ccc(O)c(OC)c2)ccc1O,Activity,HeLa [2],Active
same,Activity,A549 [3],Active
same,IC50,A549 [4],7 µM
same,Activity,A549 [5],Active
same,Activity,HeLa [6],inactive
same,Activity,HeLa [7],Active
same,Activity,A549 [16],Dose-dependent effect
same,IC50,HeLa [17],6 µM
same,Ka,[8],2.5 ×10⁶ /M
same,Activity,HeLa [18],Dose-dependent effect
same,IC50,[1],16 µM
same,Activity,A549 [9],45%
same,Activity,A549 [10],Active
same,Activity,HeLa [11],35%
same,Activity,HeLa [12],Active
same,Activity,HeLa [13],38%
same,Activity,A549 [14],Active
same,Activity,HeLa [15],Active
O=C(O)/C=C/c1ccccc1,Activity,Capra hircus,inactive
COc1cc(/C=C/c2cc(/C=C/c3ccc(O)c(OC)c3)[nH]n2)ccc1O [CURCUMIN PYRAZOLE],IC50,[1],23 µM
COc1ccc(/C=C/C(=O)O)cc1OC,Activity,Capra hircus,inactive
O=C(O)/C=C/c1ccc(O)cc1O,Activity,Capra hircus,inactive
